Test results: ChEMBL document CHEMBL4387719, “Investigation of biaryl heterocycles as inhibitors of Wee1 kinase” (Bioorg Med Chem Lett, 2019)
Active and inactive are the calls of the source. No cut-off for these calls is given here.

Assays:
Wee1-like protein kinase [1] = molecular target: T1, Wee1-like protein kinase (Homo sapiens, UniProt P30291); experiment: Inhibition of WEE1 in human NCI-H1299 cells assessed as reduction in Cdc2 phosphorylation at Tyr15 residue measured after 6 hrs by ELISA; format: cell-based
NCI-H1299 = experiment: Antiproliferative activity against human NCI-H1299 cells after 72 hrs by cell titer glo assay; format: functional, cell-based; settings: NCI-H1299, 72 h
[2] = Clearance in mouse microsomes; format: ADME, Microsome
Wee1-like protein kinase [3] = molecular target: T1, Wee1-like protein kinase; experiment: Binding affinity to wild type N-terminal GST-tagged human WEE1 catalytic domain (215 to 646 residues) expressed in baculovirus expression system measured after 1 hr by TR-FRET assay
MX1 [4] = experiment: (§1) Potentiation of irinotecan-induced antitumor activity against BRCA1/p53 deficient human MX1 cells xenografted in SCID mouse assessed as tumor growth delay at 25 mg/kg/day, po administered every other 2 days for 4 times starting 24 days post-tumor innoculation and measured twice weekly relative to irinotecan; format: functional
Procedure, shortened: (§2)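 MX-1 brei (homogenized tumour cell suspension) was injected subcutaneously into the flank of SCID mice. Treatment started at tumour volume ~350 mm³, with dosing beginning on day 24. Arms were vehicle, irinotecan 10 mg/kg/day Q4Dx4, or irinotecan 10 mg/kg/day Q4Dx4 plus test agent 25 mg/kg/day QD, 2 days on/2 days off, for 4 cycles. Tumour volumes were measured twice weekly.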

[5] = Oral bioavailability in mouse; format: ADME, organism-based; settings: in vivo
[6] = AUC in po dosed mouse; format: ADME, organism-based; settings: in vivo
MX1 [7] = experiment: as §1, with “growth inhibition” for “growth delay”, “starting from” for “starting”, “to control” for “to irinotecan”; format: functional; settings: read-out: TGI; procedure, shortened: as §2
MX1 [8] = experiment: Antitumor activity against BRCA1/p53 deficient human MX1 cells xenografted in SCID mouse assessed as tumor growth inhibition at 25 mg/kg/day, po administered every other 2 days for 4 times starting 24 days post-tumor innoculation and measured twice weekly; format: functional, organism-based
[9] = Half life in iv dosed mouse; format: ADME, organism-based; settings: in vivo
MX1 [10] = experiment: as §1, with “inhibition” for “delay”, “times” for “times starting”, “weekly for 43 days in presence” for “weekly”; format: functional; settings: read-out: TGI; procedure, shortened: as §2
[11] = Clearance in iv dosed mouse; format: ADME, organism-based; settings: in vivo

T1 sequence (P30291 whole entry): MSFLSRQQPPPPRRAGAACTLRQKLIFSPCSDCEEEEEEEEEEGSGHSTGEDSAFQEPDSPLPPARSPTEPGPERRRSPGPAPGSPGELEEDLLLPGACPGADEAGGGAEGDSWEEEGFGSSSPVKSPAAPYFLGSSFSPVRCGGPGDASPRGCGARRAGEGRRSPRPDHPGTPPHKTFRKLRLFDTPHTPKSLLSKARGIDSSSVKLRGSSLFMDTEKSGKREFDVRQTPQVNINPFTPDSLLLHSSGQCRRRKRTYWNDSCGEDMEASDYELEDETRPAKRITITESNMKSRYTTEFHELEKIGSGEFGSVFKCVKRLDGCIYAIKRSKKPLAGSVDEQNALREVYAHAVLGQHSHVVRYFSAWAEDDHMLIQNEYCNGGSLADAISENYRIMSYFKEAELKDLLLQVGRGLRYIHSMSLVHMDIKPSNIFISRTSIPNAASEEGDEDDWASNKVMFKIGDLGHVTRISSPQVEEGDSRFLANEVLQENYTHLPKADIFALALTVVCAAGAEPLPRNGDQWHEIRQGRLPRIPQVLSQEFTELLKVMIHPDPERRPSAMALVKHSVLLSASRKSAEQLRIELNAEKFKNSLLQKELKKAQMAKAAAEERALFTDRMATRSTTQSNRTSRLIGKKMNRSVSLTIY

CN1CCN(c2ccc(Nc3ncc4c(=O)c(-c5c(Cl)cccc5Cl)cn(C)c4n3)cc2)CC1 showed an EC50 (Wee1-like protein kinase [1]) of 79 nM, an EC50 (NCI-H1299) of 520 nM and a CLint scaled [2] of 270 mL/min/kg.

In the case of CN1Cc2cc(Nc3ncc4c(=O)n(-c5c(Cl)cccc5Cl)cc(CO)c4n3)ccc2C2(CC2)C1, the EC50 (Wee1-like protein kinase [1]) is reported as 25 nM, the EC50 (NCI-H1299) is reported as 60 nM and the CLint scaled [2] is reported as 320 mL/min/kg.

Compound CN1Cc2cc(Nc3ncc4c(=O)c(-c5c(Cl)cccc5Cl)c[nH]c4n3)ccc2C2(CC2)C1 has a Ki (Wee1-like protein kinase [3]) of 0.6 nM, an EC50 (Wee1-like protein kinase [1]) of 29 nM and an EC50 (NCI-H1299) of 330 nM. For the same compound, the CLint scaled [2] was 532 mL/min/kg.

Compound Cc1cn(-c2c(Cl)cccc2Cl)c(=O)c2cnc(Nc3ccc4c(c3)CN(C)CC43CC3)nc12 has a Ki (Wee1-like protein kinase [3]) of 0.5 nM, an EC50 (Wee1-like protein kinase [1]) of 28 nM and an EC50 (NCI-H1299) of 130 nM. For the same compound, the CLint scaled [2] was 727 mL/min/kg.

Compound CN1Cc2cc(Nc3ncc4c(=O)c(-c5c(Cl)cccc5Cl)cn(C)c4n3)ccc2C2(CC2)C1 has an Activity (MX1 [4]) of 48%, a Ki (Wee1-like protein kinase [3]) of 0.3 nM and a bioavailability [5] of 44%. The EC50 (Wee1-like protein kinase [1]) was 11 nM, the EC50 (NCI-H1299) was 100 nM and the AUC [6] was 6.2 µM·h. The CLint scaled [2] was 413 mL/min/kg, the inhibition in vivo at 25 mg/kg/day (MX1 [7]) was 88% and the TGI (MX1 [8]) was “Active”. For the same compound, the half-life [9] was 2.7 h, the inhibition in vivo at 25 mg/kg/day (MX1 [10]) was 57% and the clearance [11] was 25 mL/min/kg.

With CN1CCN(c2ccc(Nc3ncc4c(=O)c(-c5c(Cl)cccc5Cl)cn(C5CC5)c4n3)cc2)CC1 the Ki (Wee1-like protein kinase [3]) was 1 nM, the EC50 (Wee1-like protein kinase [1]) was 22 nM and the EC50 (NCI-H1299) was 460 nM. For the same compound, the CLint scaled [2] was 582 mL/min/kg.

Compound CCn1cc(-c2c(Cl)cccc2Cl)c(=O)c2cnc(Nc3ccc4c(c3)CN(C)CC43CC3)nc21 has an EC50 (Wee1-like protein kinase [1]) of 19 nM and an EC50 (NCI-H1299) of 210 nM.

With C=Cc1cn(-c2c(Cl)cccc2Cl)c(=O)c2cnc(Nc3ccc4c(c3)CN(C)CC43CC3)nc12 the Ki (Wee1-like protein kinase [3]) was 0.3 nM, the EC50 (Wee1-like protein kinase [1]) was 21 nM and the EC50 (NCI-H1299) was 80 nM. The CLint scaled [2] was 463 mL/min/kg.

In the case of CN1CCN(c2ccc(Nc3ncc4c(=O)c(-c5c(Cl)cccc5Cl)cn(CC(C)(C)O)c4n3)cc2)CC1, the Ki (Wee1-like protein kinase [3]) is reported as 0.2 nM, the EC50 (Wee1-like protein kinase [1]) is reported as 4020 nM and the EC50 (NCI-H1299) is reported as > 10000 nM. It also gave a CLint scaled [2] of 482 mL/min/kg.

Compound CN(C)CCn1cc(-c2c(Cl)cccc2Cl)c(=O)c2cnc(Nc3ccc(N4CCN(C)CC4)cc3)nc21 has a Ki (Wee1-like protein kinase [3]) of 24.4 nM, an EC50 (Wee1-like protein kinase [1]) of 2850 nM and an EC50 (NCI-H1299) of 7650 nM. The CLint scaled [2] was 1970 mL/min/kg.

Compound CN1CCN(c2ccc(Nc3ncc4c(=O)c(-c5c(Cl)cccc5Cl)cn(C5COC5)c4n3)cc2)CC1 has an EC50 (Wee1-like protein kinase [1]) of 324 nM, an EC50 (NCI-H1299) of 1720 nM and a CLint scaled [2] of 582 mL/min/kg.

For CN1Cc2cc(Nc3ncc4c(=O)c(-c5c(Cl)cccc5Cl)cn(C5CC5)c4n3)ccc2C2(CC2)C1, the EC50 (Wee1-like protein kinase [1]) was 31 nM, the EC50 (NCI-H1299) was 390 nM and the CLint scaled [2] was 458 mL/min/kg.

Compound CN1Cc2cc(Nc3ncc4c(=O)n(-c5c(Cl)cccc5Cl)cc(C(F)F)c4n3)ccc2C2(CC2)C1 has a Ki (Wee1-like protein kinase [3]) of 0.6 nM, an EC50 (Wee1-like protein kinase [1]) of 18 nM and an EC50 (NCI-H1299) of 140 nM. For the same compound, the CLint scaled [2] was 753 mL/min/kg.

In the case of CN1Cc2cc(Nc3ncc4c(=O)n(-c5c(F)cccc5Cl)c5nccn5c4n3)ccc2C(C)(C)C1, the Ki (Wee1-like protein kinase [3]) is reported as 1.1 nM and the CLint scaled [2] is reported as 635 mL/min/kg.

For CN1CCN(c2ccc(Nc3ncc4c(=O)c(-c5c(Cl)cccc5Cl)cn(-c5ccccc5)c4n3)cc2)CC1, the Ki (Wee1-like protein kinase [3]) was 0.2 nM, the EC50 (Wee1-like protein kinase [1]) was 246 nM and the EC50 (NCI-H1299) was 500 nM.
